From ChEMBL document CHEMBL1145645, “Bis-tetrahydroisoquinoline derivatives: AG525E1, a new step in the search for non-quaternary non-peptidic small conductance Ca(2+)-activated K(+) channel blockers” (Bioorg Med Chem Lett, 2008)
Values belong to the compound of their own block, whether it stands above or below them.

Experiments:
[1] = Inhibition of apamin-sensitive SK channel
[2] = Inhibition of apamin-sensitive SK channel at 10 uM
[3] = molecular target: T1, 5-hydroxytryptamine receptor 1A (Homo sapiens) (UniProt P08908); experiment: Inhibition of 5HT1A receptor at 10 uM
T1 sequence (whole entry): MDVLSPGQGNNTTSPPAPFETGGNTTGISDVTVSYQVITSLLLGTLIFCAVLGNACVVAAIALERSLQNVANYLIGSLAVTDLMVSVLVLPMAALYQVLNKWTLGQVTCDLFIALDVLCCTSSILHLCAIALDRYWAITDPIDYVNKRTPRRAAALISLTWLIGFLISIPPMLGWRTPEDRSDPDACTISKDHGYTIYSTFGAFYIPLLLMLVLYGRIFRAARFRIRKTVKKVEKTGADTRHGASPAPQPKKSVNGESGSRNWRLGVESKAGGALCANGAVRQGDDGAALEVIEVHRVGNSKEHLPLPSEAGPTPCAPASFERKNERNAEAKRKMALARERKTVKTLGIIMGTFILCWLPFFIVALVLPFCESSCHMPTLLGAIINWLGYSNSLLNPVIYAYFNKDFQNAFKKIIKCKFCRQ

[4] = Inhibition of sigma 2 receptor at 10 uM
[5] = molecular target: Histamine H3 receptor (Homo sapiens) (UniProt Q9Y5N1); experiment: Inhibition of histamine H3 receptor at 10 uM
[6] = molecular target: D(2) dopamine receptor (Homo sapiens) (UniProt P14416); experiment: Inhibition of dopamine D2 receptor at 10 uM
[7] = Inhibition of L-type calcium channel at 10 uM
[8] = molecular target: Small conductance calcium-activated potassium channel protein 1 (Homo sapiens, UniProt Q92952); experiment: Inhibition of SK1 expressed in CHO FlipIn cells by whole cell patch-clamp assay; type: cell-based
How it was run: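 Whole-cell patch clamp on CHO FlipIn cells stably transfected with SK1, grown in Ham's F-12 with 10% calf serum, streptomycin/penicillin and hygromycin-B. Pipette solution (mM): KCl 130, EGTA 10, CaCl2 8.751, MgCl2 1.08, Hepes 10 ([…]), pH 7.2. K+ currents at −50 mV; percent inhibition at increasing concentrations, normalised to full block by 100 µM N-methyl-laudanosine.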

[9] = molecular target: Small conductance calcium-activated potassium channel protein 2 (Homo sapiens, UniProt Q9H2S1); experiment: Inhibition of SK2 expressed in CHO FlipIn cells by whole cell patch-clamp assay; type: cell-based
[10] = molecular target: Small conductance calcium-activated potassium channel protein 3 (Homo sapiens, UniProt Q9UGI6); experiment: Inhibition of SK3 expressed in CHO FlipIn cells by whole cell patch-clamp assay; type: cell-based
[11] = Dissociation constant, pKa at pH 1.8 to 2.0; type: physicochemical
How it was run: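 pKa by potentiometric titration on a Sirius PCA200 analyser; at least three aqueous solutions titrated; sample acidified to pH 1.8–2.0 with 0.5 M aqueous HCl, then titrated with 0.5 M aqueous KOH to pH 12.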

[12] = Lipophilicity, log P of the compound; type: physicochemical; conditions: octanol/water
How it was run: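 logP by potentiometric titration on a Sirius PCA200 analyser; at least three titrations at different phase volume ratios, mean logP reported; sample acidified to pH 1.8–2.0 with 0.5 M HCl, titrated with 0.5 M KOH to pH 12.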

Small conductance calcium-activated potassium channel protein 3, sequence (Q9UGI6 whole entry): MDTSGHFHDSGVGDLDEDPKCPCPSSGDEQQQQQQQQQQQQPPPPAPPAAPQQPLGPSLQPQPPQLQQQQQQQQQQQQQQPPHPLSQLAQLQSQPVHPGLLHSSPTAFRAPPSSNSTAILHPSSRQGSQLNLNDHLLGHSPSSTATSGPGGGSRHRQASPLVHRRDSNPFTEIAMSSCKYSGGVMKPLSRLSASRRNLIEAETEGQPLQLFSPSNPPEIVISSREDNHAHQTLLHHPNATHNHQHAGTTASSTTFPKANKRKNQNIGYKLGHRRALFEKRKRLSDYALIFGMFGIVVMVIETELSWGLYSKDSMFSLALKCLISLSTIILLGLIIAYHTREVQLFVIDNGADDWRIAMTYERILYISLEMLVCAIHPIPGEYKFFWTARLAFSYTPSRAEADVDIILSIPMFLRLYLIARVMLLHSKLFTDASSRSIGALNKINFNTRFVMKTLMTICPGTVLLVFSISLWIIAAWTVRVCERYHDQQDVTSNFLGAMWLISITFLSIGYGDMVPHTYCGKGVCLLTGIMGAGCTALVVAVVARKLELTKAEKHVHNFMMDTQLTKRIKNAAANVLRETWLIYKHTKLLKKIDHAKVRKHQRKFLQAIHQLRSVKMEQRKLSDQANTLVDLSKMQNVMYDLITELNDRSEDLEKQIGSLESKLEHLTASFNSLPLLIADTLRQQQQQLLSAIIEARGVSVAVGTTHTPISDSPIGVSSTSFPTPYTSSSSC
Small conductance calcium-activated potassium channel protein 1, sequence (Q92952 whole entry): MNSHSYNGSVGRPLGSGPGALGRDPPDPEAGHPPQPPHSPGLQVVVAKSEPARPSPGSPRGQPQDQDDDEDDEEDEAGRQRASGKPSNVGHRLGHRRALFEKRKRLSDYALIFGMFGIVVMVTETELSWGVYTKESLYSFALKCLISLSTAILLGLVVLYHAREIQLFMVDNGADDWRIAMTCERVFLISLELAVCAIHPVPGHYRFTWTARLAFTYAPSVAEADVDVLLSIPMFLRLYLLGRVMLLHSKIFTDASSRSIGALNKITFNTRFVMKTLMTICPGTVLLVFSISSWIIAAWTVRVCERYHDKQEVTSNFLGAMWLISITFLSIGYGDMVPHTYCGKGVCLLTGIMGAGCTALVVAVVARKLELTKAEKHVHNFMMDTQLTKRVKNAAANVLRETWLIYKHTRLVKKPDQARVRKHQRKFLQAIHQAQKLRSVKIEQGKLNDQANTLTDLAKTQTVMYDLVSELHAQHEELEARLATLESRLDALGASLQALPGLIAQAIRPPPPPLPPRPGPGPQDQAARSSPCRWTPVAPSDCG
Histamine H3 receptor (Homo sapiens), sequence (Q9Y5N1 whole entry): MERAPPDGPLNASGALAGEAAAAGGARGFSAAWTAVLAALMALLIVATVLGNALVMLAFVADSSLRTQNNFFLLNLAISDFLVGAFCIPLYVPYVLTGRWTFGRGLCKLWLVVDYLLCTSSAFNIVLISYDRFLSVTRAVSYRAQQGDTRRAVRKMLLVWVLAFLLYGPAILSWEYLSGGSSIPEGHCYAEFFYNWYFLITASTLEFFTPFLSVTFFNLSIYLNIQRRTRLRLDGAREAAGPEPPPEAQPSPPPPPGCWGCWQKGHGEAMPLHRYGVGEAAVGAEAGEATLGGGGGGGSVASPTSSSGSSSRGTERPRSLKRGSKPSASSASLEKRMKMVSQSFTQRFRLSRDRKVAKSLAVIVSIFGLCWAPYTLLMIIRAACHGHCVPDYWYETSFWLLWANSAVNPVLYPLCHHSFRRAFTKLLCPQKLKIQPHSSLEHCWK
D(2) dopamine receptor (Homo sapiens), sequence (P14416 whole entry): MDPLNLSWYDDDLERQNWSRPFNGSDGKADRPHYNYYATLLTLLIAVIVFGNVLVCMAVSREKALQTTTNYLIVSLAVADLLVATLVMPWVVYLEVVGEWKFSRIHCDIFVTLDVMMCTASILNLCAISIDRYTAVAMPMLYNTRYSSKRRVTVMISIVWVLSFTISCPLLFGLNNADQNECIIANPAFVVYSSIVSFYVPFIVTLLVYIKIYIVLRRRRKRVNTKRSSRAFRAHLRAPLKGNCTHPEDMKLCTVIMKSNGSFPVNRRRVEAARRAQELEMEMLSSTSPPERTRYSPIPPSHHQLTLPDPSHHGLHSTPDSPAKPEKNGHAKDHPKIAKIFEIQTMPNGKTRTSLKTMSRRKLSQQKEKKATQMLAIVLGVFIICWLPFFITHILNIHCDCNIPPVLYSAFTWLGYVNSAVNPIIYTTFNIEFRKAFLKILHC
Small conductance calcium-activated potassium channel protein 2, sequence (Q9H2S1 whole entry): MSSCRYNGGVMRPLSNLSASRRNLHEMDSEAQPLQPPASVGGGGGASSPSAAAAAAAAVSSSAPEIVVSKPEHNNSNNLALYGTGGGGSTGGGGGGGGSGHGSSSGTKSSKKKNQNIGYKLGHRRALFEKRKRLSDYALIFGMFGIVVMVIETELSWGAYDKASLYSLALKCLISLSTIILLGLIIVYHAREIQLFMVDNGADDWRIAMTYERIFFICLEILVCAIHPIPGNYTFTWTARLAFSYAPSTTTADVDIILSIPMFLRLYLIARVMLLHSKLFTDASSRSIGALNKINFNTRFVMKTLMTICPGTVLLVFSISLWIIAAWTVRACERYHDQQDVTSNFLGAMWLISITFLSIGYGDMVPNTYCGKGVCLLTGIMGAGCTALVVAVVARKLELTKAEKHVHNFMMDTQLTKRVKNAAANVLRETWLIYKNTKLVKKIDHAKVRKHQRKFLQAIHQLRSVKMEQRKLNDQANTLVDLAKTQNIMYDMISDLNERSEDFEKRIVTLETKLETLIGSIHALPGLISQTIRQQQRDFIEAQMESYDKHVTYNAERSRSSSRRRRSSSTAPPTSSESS

SMILES: COc1ccc(CC2c3cc(OC)c(OC)cc3CCN2C)cc1OC (configuration not stated) [LAUDANOSINE]
Ki [1]: 30000 nM

SMILES: COc1cc2c(cc1OC)[C@@H](CCC[C@@H]1c3cc(OC)c(OC)cc3CCN1C)N(C)CC2
Ki [1]: 1880 nM

SMILES: COc1cc2c(cc1OC)[C@@H](CCC[C@H]1c3cc(OC)c(OC)cc3CCN1C)N(C)CC2
Ki [1]: 1420 nM

SMILES: COc1ccc(C[C@H]2c3cc(OC)c(OC)cc3CC[N+]2(C)C)cc1OC [LAUDANOSINE METHIODIDE]
Ki [1]: 1600 nM

These reach a lower Ki [1]. Values come first.

inhibition [2]: 61% | Ki [1]: 293 nM | inhibition [3]: 39% | inhibition [4]: 39% | inhibition [5]: 37% | inhibition [6]: 31% | inhibition [7]: 36% | IC50 [8]: 3800 nM | IC50 [9]: 2600 nM | IC50 [10]: 3000 nM | pKa [11]: 8.1 | logP [12]: 2.9
SMILES: COc1cc2c(cc1OC)[C@H](CCC[C@H]1c3cc(OC)c(OC)cc3CCN1C)N(C)CC2

Ki [1]: 221 nM
SMILES: Cc1cc(N)c2ccccc2[n+]1CCCCCCCCCC[n+]1c(C)cc(N)c2ccccc21 [DEQUALINIUM CHLORIDE]
